Where “and” joins values, the source holds several entries; their conditions need not be identical. Equal entries are not always repeated.

The species entered for the first assay is Rattus norvegicus. Description: Activity expressed as the dose required to reduce the lowering of the arterial blood pressure caused by PAF by 50%. The following applies: Artery, read-out: ID50 (the source's name). The format is functional. In a few lines: (§1)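 Male Sprague-Dawley rats (180–220 g) anesthetized with sodium pentobarbital (50 mg/kg ip). Carotid arterial pressure was recorded. Compound was given iv in saline (1 mL/kg) via femoral vein 3 min before PAF (0.5 μg/kg iv); vehicle controls.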
Take `CC1OCC(COC(=O)CCCCC[n+]2ccsc2)O1.Cc1ccc(S(=O)(=O)[O-])cc1` (stereo not given): the ED50 is greater than 5 mg/kg.
For the molecule `CCCCCCCCCCCCCCC1COC(COC(=O)CCCCC[n+]2ccsc2)C1.Cc1ccc(S(=O)(=O)[O-])cc1` (stereo not given), the ED50 is greater than 5 mg/kg.
In the case of `CCCCCCCCCCCCCCCCCC1OCC(COCCCCCCCC[n+]2ccsc2)O1.Cc1ccc(S(=O)(=O)[O-])cc1` (stereo not given), the ED50 was greater than 5 mg/kg.

In a further assay the target is Platelet-activating factor receptor (Rattus norvegicus) (UniProt P46002). Kind of assay: Activity expressed as the dose required to reduce the lowering of the arterial blood pressure caused by PAF by 50%. It is filed as functional. The following applies: Artery. In a few lines: as §1
Platelet-activating factor receptor (Rattus norvegicus), sequence (P46002 whole entry): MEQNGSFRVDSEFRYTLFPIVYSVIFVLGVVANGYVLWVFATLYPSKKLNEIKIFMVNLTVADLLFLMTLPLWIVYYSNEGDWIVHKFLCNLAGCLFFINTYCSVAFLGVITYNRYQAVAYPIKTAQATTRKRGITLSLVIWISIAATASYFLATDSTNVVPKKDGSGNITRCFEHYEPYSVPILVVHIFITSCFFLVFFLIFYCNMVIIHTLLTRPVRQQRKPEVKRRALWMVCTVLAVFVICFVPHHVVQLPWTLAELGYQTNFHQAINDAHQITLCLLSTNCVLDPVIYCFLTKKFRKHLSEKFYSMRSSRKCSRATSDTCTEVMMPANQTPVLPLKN
In turn, `CCCCCCCCCCCCCCCCCC1OCC(COCCCCCC[n+]2cscc2C)O1` (stereo not given) showed an ID50 of 3.1 mg/kg.
Molecule `CCCCCCCCCCCCCCOCC1COC(COCCCCCCC[n+]2ccsc2)C1` (stereo not given) returned an ID50 of 1.4 mg/kg.
The molecule `CCCCCCCCCCCCCCC1COC(COC(=O)N(Cc2cccc[n+]2CC)C(C)=O)C1` (stereo not given) displayed an ID50 of 0.24 mg/kg.
With `CCCCCCCCCCCCCCCNC(=O)OCC1CC(COC(=O)N(Cc2cccc[n+]2CC)C(C)=O)CO1` (stereo not given), the ID50 stood at 0.049 mg/kg.
Still for that read-out and setting: for `CCCCCCCCCCCCCCCCCC1OCC(COCCCCCC[n+]2ccsc2)O1` (stereo not given) the value was 1.3 mg/kg; for `CCCCCCCCCCCCCCC1COC(COP(=O)([O-])OCC[N+](C)(C)C)C1` (stereo not given), greater than 5 mg/kg.
Same read-out and setting: for `CCCCCCCCCCCCCCCCCCOCC1CC(COCCCCC[n+]2ccsc2)CO1` (stereo not given) the value was 2.5 mg/kg; for `CCCCCCCCCCCCCCCCCC1OCC(COCCCCCC[n+]2ccccc2)O1` (stereo not given), greater than 5 mg/kg.
Still for that read-out and setting: for `CCCCCCCCCCCCCCC1COC(COCCCCCCC[n+]2ccsc2)C1` (stereo not given) the value was 1.5 mg/kg; for `CCCCCCCCCCCCCCCCOCC1COC(COC(=O)N(C(C)=O)c2ccc[n+](CC)c2)C1` (stereo not given), 0.13 mg/kg; for `CCCCCCCCCCCCCCCNC(=O)OCC1CC(COC(=O)N(Cc2cccc[n+]2CC)C(C)=O)CO1` (stereo in doubt; form 1), 0.057 mg/kg.
Molecule `CCCCCCCCCCCCOCC1COC(COCCCCCCC[n+]2ccsc2)C1` (stereo not given) displayed an ID50 of 3.7 mg/kg.
`CCCCCCCCCCCCCCCCCCOCC1CC(COCCCCCCC[n+]2ccsc2)CO1` (stereo not given) had an ID50 of 2.1 mg/kg.
As for `CCCCCCCCCCCCCCCCOCC1COC(COC(=O)NCCc2cccc[n+]2CC)C1` (stereo not given), the ID50 was greater than 5 mg/kg.
Take `CCCCCCCCCCCCCCCCOCC1COC(COC(=O)N(CCc2cccc[n+]2CC)C(C)=O)C1` (stereo not given): the ID50 was greater than 5 mg/kg.
For the molecule `CCCCCCCCCCCCCCOCC1COC(COC(=O)N(Cc2cccc[n+]2CC)C(C)=O)C1` (stereo not given), the ID50 is 0.087 mg/kg.
The same measure, in the same setting: for `CCCCCCCCCCCCCCCCOCC1COC(COC(=O)N(C(C)=O)c2cc[n+](CC)cc2)C1` (stereo not given) the value was greater than 5 mg/kg; for `CCCCCCCCCCCCCCCCCCOCC1COC(COC(=O)CCCCC[n+]2ccsc2)C1` (stereo not given), 2.4 mg/kg.
The same measure, in the same setting: for `CCCCCCCCCCCCCCCC1CCC(COCCCCCC[n+]2ccsc2)O1` (stereo not given) the value was 2 mg/kg.
As to `CCCCCCCCCCCCCCCCOCC1COC(COC(=O)N(Cc2cccc[n+]2C)C(C)=O)C1` (stereo not given), the ID50 was 0.24 mg/kg.
Consider `CCCCCCCCCCCCCCCCOCC1COC(COC(=O)N(Cc2cccc[n+]2CC)C(=O)OCC)C1` (stereo not given), for which the ID50 amounted to 0.035 mg/kg.
The same measure, in the same setting: for `CCCCCCCCCCCCCCCCCCC1COC(COC(=O)N(Cc2cccc[n+]2CC)C(C)=O)C1` (stereo not given) the value was 0.23 mg/kg.
The same measure, in the same setting: for `CCCCCCCCCCCCCCOCC1COC(COCCCCCC[n+]2ccsc2)C1` (stereo not given) the value was 3.1 mg/kg.
`CCCCCCCCCCCCCCCCC1COC(COCCCCCCC[n+]2ccsc2)C1` (stereo not given) yielded an ID50 of 2 mg/kg.
As to `CCCCCCCCCCCCCCCCCC1OCC(COC(=O)CCCCC[n+]2ccsc2)O1` (stereo not given), the ID50 came out at 0.88 mg/kg.
As to `CCCCCCCCCCCCCCCCCCOCC1COC(COC(=O)N(Cc2cccc[n+]2CC)C(C)=O)O1` (stereo not given), the ID50 came to 0.017 mg/kg.
The same measure, in the same setting: for `CCCCCCCCCCCCCCCCCCOCC1COC(COC(=O)Nc2cc[n+](CC)cc2)C1` (stereo not given) the value was greater than 5 mg/kg; for `CCCCCCCCCCCCCCOCC1COC(COC(=O)N(Cc2cccc[n+]2CC)C(C)=O)O1` (stereo not given), 0.2 mg/kg.
Same read-out and setting: for `CCCCCCCCCCCCCCCCOCC1COC(COC(=O)N(Cc2cccc[n+]2CC)C(C)=O)C1` (stereo not given) the value was 0.044 mg/kg and 0.035 mg/kg; for `CCCCCCCCCCCCCCCCCCOCC1COC(COC(=O)NCc2cc[n+](CC)cc2)C1` (stereo not given), greater than 5 mg/kg; for `CCCCCCCCCCCCCCCC1CCC(COC(=O)N(Cc2cccc[n+]2CC)C(C)=O)O1` (stereo not given), 0.15 mg/kg.
On the same count and under the same terms, for `CCCCCCCCCCCCCCCCCCOCC1COC(COC(=O)N(Cc2cccc[n+]2CC)C(C)=O)C1` (stereo not given) the value was 0.035 mg/kg.
Turning to `CCCCCCCCCCCCCCCCCC1OCC(COC(=O)N(Cc2cccc[n+]2CC)C(C)=O)O1` (stereo not given), the ID50 was 0.24 mg/kg.
On the same count and under the same terms, for `CCCCCCCCCCCCCCCCOCC1CC(COC(=O)N(Cc2cccc[n+]2CC)C(C)=O)CO1` (stereo not given) the value was 0.027 mg/kg and 0.02 mg/kg; for `CCCCCCCCCCCCCCCCOCC1COC(COC(=O)NCc2cccc[n+]2CC)C1` (stereo not given), greater than 5 mg/kg; for `CCCCCCCCCCCCCCCC1OCC(COC(=O)CCCCC[n+]2ccsc2)O1` (stereo not given), 0.86 mg/kg.
The same measure, in the same setting: for `CCCCCCCCCCCCCCCCOCC1OCC(COC(=O)N(Cc2cccc[n+]2CC)C(C)=O)O1` (stereo not given) the value was 0.024 mg/kg; for `CCCCCCCCCCCCCCCCOCC1OCC(COC(=O)CCCCC[n+]2ccsc2)O1` (stereo not given), 1.1 mg/kg.
Same read-out and setting: for `CCCCCCCCCCCCCCCCOCC1COC(COC(=O)CCCCC[n+]2ccsc2)C1` (stereo not given) the value was 1.7 mg/kg; for `CCCCCCCCCCCCCCCNC(=O)OCC1CC(COC(=O)N(Cc2cccc[n+]2CC)C(C)=O)CO1` (stereo in doubt; form 2), 0.042 mg/kg; for `CCCCCCCCCCCCCCCCCC1OCC(COP(=O)([O-])OCC[N+](C)(C)C)O1` (stereo not given), greater than 5 mg/kg.
The molecule `CCCCCCCCCCCCCCCCCC1OCC(COCCCCCC[N+]2(C)CCOCC2)O1` (stereo not given) had an ID50 greater than 5 mg/kg.
Still for that read-out and setting: for `CCCCCCCCCCCCCCCCOCC1CCC(COC(=O)N(Cc2cccc[n+]2CC)C(C)=O)O1` (stereo not given) the value was 0.036 mg/kg; for `CCCCCCCCCCCCCCCCCCOCC1OCC(COC(=O)N(Cc2cccc[n+]2CC)C(C)=O)O1` (stereo not given), 0.041 mg/kg; for `CCCCCCCCCCCCCCCCOCC1COC(COCCCCCC[n+]2ccsc2)C1` (stereo not given), 1.2 mg/kg.
Same read-out and setting: for `CCCCCCCCCCCCCCC1COC(COCCCCCC[n+]2ccsc2)C1` (stereo in doubt; form 2) the value was 2.9 mg/kg.
The same measure, in the same setting: for `CCCCCCCCCCCCCCC1COC(COCCCCCC[n+]2ccsc2)C1` (stereo in doubt; form 1) the value was 2.5 mg/kg; for `CCCCCCCCCCCCCCCCCCOCC1COC(COC(=O)N(Cc2cc[n+](CC)cc2)C(C)=O)C1` (stereo not given), 1.6 mg/kg; for `CCCCCCCCCCCCCCCCOCC1COC(COC(=O)N(Cc2cccc[n+]2CC)C(C)=O)O1` (stereo not given), 0.057 mg/kg and 0.029 mg/kg.
Consider `CCCCCCCCCCCCCCCCCC1OCC(COCCCCCC[n+]2cccc3ccccc32)O1` (stereo not given), for which the ID50 came out at 3.8 mg/kg.
Same read-out and setting: for `CCCCCCCCCCCCCCC1COC(COCCCCCC[n+]2cccc3ccccc32)C1` (stereo not given) the value was 3 mg/kg.
Same read-out and setting: for `CCCCCCCCCCCCCCCCOCC1CC(COCCCCCC[n+]2ccsc2)CO1` (stereo not given) the value was 1.8 mg/kg.
The same measure, in the same setting: for `CCCCCCCCCCCCCCCCCC1OCC(COCCCC[n+]2ccsc2)O1` (stereo not given) the value was greater than 5 mg/kg; for `CCCCCCCCCCCCCCCCCC1OCC(COP(=O)([O-])OCC[n+]2ccccc2)O1` (stereo not given), greater than 5 mg/kg; for `CCCCCCCCCCCCCCCCCCOCC1CC(COC(=O)CCCCC[n+]2ccsc2)CO1` (stereo not given), 1.1 mg/kg.
In the case of `CCCCCCCCCCCCCCCCCC1COC(COC(=O)N(Cc2cccc[n+]2CC)C(C)=O)O1` (stereo not given), the ID50 was determined as 0.074 mg/kg.
Still for that read-out and setting: for `CCCCCCCCCCCCCCCCCCOCC1COC(COC(=O)N(Cc2ccc[n+](CC)c2)C(C)=O)C1` (stereo not given) the value was greater than 5 mg/kg.
Still for that read-out and setting: for `CCCCCCCCCCCCCCCCCC1CCC(COC(=O)N(Cc2cccc[n+]2CC)C(C)=O)O1` (stereo not given) the value was 0.15 mg/kg; for `CCCCCCCCCCCCCCC1COC(COP(=O)([O-])OCC[n+]2ccccc2)C1` (stereo not given), greater than 5 mg/kg.
Turning to `CCCCCCCCCCCCCCCCCCNC(=O)OCC(COC(=O)N(Cc1cccc[n+]1CC)C(C)=O)OC` (stereo not given), the ID50 was 0.0078 mg/kg and 0.011 mg/kg.
On the same count and under the same terms, for `CCCCCCCCCCCCCCC1COC(COCCCC[n+]2ccsc2)C1` (stereo not given) the value was greater than 5 mg/kg; for `CCCCCCCCCCCCCCCCOCC1OCC(COCCCCCC[n+]2ccsc2)O1` (stereo not given), 1.8 mg/kg.
Still for that read-out and setting: for `CCCCCCCCCCCCCCCC1CCC(COC(=O)CCCCC[n+]2ccsc2)O1` (stereo not given) the value was 1.2 mg/kg; for `CCCCCCCCCCCCCCCCCC1CC(COC(=O)N(Cc2cccc[n+]2CC)C(C)=O)CO1` (stereo not given), 0.052 mg/kg; for `CCCCCCCCCCCCCCCNC(=O)OCC1COC(COC(=O)N(Cc2cccc[n+]2CC)C(C)=O)C1` (stereo not given), 0.067 mg/kg and 0.033 mg/kg.
The same measure, in the same setting: for `CCCCCCCCCCCCCCCCCC1OCC(COCCCCCC[N+](C)(C)C)O1` (stereo not given) the value was greater than 5 mg/kg.
With `CCCCCCCCCCCCCCCCOCC1COC(COC(=O)N(Cc2ccccn2)C(C)=O)C1` (stereo not given), the ID50 was greater than 5 mg/kg.
For the molecule `CCCCCCCCCCCCCCC1COC(COCCCCCC[N+](C)(C)C)C1` (stereo not given), the ID50 was greater than 5 mg/kg.
For the molecule `CCCCCCCCCCCCCCC1COC(COCCCCCCCC[n+]2ccsc2)C1` (stereo not given), the ID50 worked out at 2.3 mg/kg.
On the same count and under the same terms, for `CCCCCCCCCCCCCC1OCC(COC(=O)CCCCC[n+]2ccsc2)O1` (stereo not given) the value was greater than 5 mg/kg; for `CCCCCCCCCCCCCCCCOCC1OCC(COCCCC[n+]2ccsc2)O1` (stereo not given), 2.7 mg/kg.
Still for that read-out and setting: for `CCCCCCCCCCCCCCCCCCCC1OCC(COC(=O)CCCCC[n+]2ccsc2)O1` (stereo not given) the value was 5.1 mg/kg.

For the origin of these results see ChEMBL document CHEMBL1125836, “Disubstituted tetrahydrofurans and dioxolanes and PAF antagonists” (J Med Chem, 1991).
